The nature of data set [1]: folding enthalpy; higher = less favourable; fluorescence melt of hairpins on a sequencing array, two-state fit. The note with it: sodium 0.088 M. In a few lines: (§1)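 Bootstrapped two-state fits yielded melting temperature and folding enthalpy for library hairpins. Cy3 fluorescence, with annealed Cy3 and quencher oligos, was imaged on a sequenced MiSeq flow cell in 50 mM Na-HEPES pH 8.0, 25 mM NaCl in 2.5 °C steps up to 60 °C, and normalised to pre-quench Cy3 and to control constructs. Four replicates were combined by inverse variance, and fitted temperatures were raised by 9.35 °C to match UV melts.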

Data set [2] can be described thus: melting temperature; fluorescence melt of hairpins on a sequencing array, two-state fit, raised by 9.35 °C to match UV melts. The note with it: sodium 0.088 M. In a few lines:
as §1

For the sequence GGTTCCGAAAGGAGGACC ((((((....)))..))), the folding enthalpy in data set [1] is -18.8 kcal/mol. Also, in data set [2], the Tm stood at 38.1 °C.
The corresponding values for GGTTCCGAAAGGAGTACC ((((((....)))..))) are -21 kcal/mol and 38.9 °C.
Take GGTTCCGAAAGGATCACC ((((((....)))..))): the folding enthalpy in data set [1] was -14.7 kcal/mol. For the same sequence, the Tm in data set [2] was 33.1 °C.
The corresponding values for GGTTCGCGAAAGCGACC (((.(((....)))))) are -14.9 kcal/mol and 61.7 °C.
For GGTTCGGGAAACCGGACC (((.(((....))).))), the folding enthalpy in data set [1] is -39.5 kcal/mol. In data set [2], the Tm was 58.3 °C.
As for GGTTCGGGAAACCGGATC (.(.(((....))).).), the folding enthalpy in data set [1] is -18.3 kcal/mol. For the same sequence, the Tm in data set [2] amounted to 38.2 °C.
Take GGTTCTCCGAAAGGAACC (((..(((....)))))): the folding enthalpy in data set [1] is -20.8 kcal/mol. Moreover, in data set [2], the Tm came out at 42.9 °C.
The corresponding values for GGTTCTCGAAAGAGTACC (((.(((....))).))) are -26.1 kcal/mol and 46.7 °C.
In the case of GGTTCTGGAAACAAAACC ((((.((....)).)))), the folding enthalpy in data set [1] is -16.3 kcal/mol. For the same sequence, the Tm in data set [2] came to 28.5 °C.
With GGTTCTGGAAACAGAACC (((((((....))))))), the folding enthalpy in data set [1] is -46.5 kcal/mol. The Tm in data set [2] was 60.8 °C.
In the same order, the values of GGTTGAACGAAAGTTACC (((..(((....)))))) are -13.2 kcal/mol and 31.1 °C.
The corresponding values for GGTTGACGAAAGTCCACC (((.(((....))).))) are -32 kcal/mol and 50.5 °C.
For the sequence GGTTGAGGAAACTCAACC (((((((....))))))), in data set [1], the folding enthalpy was -40.1 kcal/mol. For the same sequence, in data set [2], the Tm stood at 60.7 °C.
The corresponding values for GGTTGAGGAAACTCGACC (((.(((....))).))) are -44.2 kcal/mol and 51.5 °C.
The corresponding values for GGTTGCCGAAAGGCACC (((.(((....)))))) are -14.5 kcal/mol and 59 °C.
Regarding GGTTGCGAAAGCAGAACC ((((((....)))..))), in data set [1], the folding enthalpy was -19.8 kcal/mol. For the same sequence, the Tm in data set [2] was found to be 47.5 °C.
In the case of GGTTGCGAAAGCAGACC ((((((....))).))), the folding enthalpy in data set [1] was -27.2 kcal/mol. Also, in data set [2], the Tm was 51 °C.
Consider GGTTGCTCGAAAGAGACC (((..(((....)))))), for which the folding enthalpy in data set [1] was -13.4 kcal/mol. Moreover, in data set [2], the Tm is 29.6 °C.
Regarding GGTTGGCGAAAGCCCACC (((.(((....))).))), the folding enthalpy in data set [1] was -25.8 kcal/mol. The Tm in data set [2] is 51.4 °C.
As for GGTTGGGAAACCAACC ((((((....)))))), the folding enthalpy in data set [1] is -42.9 kcal/mol. Also, in data set [2], the Tm amounted to 60.4 °C.
The corresponding values for GGTTGGGCGAAAGCCACC (((..(((....)))))) are -12.7 kcal/mol and 39.8 °C.
Turning to GGTTGGGGAAACCCAGTC (..((((....))))..), the folding enthalpy in data set [1] is -8.72 kcal/mol. Moreover, the Tm in data set [2] was 30.4 °C.
In the case of GGTTGGGGAAACCTAACC ((((.((....)).)))), the folding enthalpy in data set [1] is -32.4 kcal/mol. In addition, the Tm in data set [2] amounted to 48 °C.
The corresponding values for GGTTGGGGAAACCTGACC (((..((....))..))) are -22.5 kcal/mol and 44.1 °C.
In the same order, the values of GGTTGTCGAAAGACACC (((.(((....)))))) are -25.9 kcal/mol and 53.1 °C.
For GGTTGTGGAAACACGACC (((.(((....))).))), in data set [1], the folding enthalpy is -43.2 kcal/mol. Moreover, in data set [2], the Tm was 54.5 °C.
In the same order, the values of GGTTGTGGAAACACGATC (.(.(((....))).).) are -21.9 kcal/mol and 34 °C.
Turning to GGTTGTGGAAACATAACC ((((.((....)).)))), the folding enthalpy in data set [1] was -37 kcal/mol. Moreover, the Tm in data set [2] turned out to be 45.9 °C.
The corresponding values for GGTTGTGGAAACGCAACC (((((.(....).))))) are -40.7 kcal/mol and 54 °C.
In the case of GGTTTACGAAAGTAACC (((.(((....)))))), the folding enthalpy in data set [1] was -20.6 kcal/mol. Also, the Tm in data set [2] worked out at 44.2 °C.
In the same order, the values of GGTTTAGAAATAAACC ((((((....)))))) are -29.2 kcal/mol and 45.3 °C.
GGTTTAGGAAACTAAATC (.(((((....))))).): the folding enthalpy in data set [1] is -22.2 kcal/mol. For the same sequence, in data set [2], the Tm came out at 35.5 °C.
The corresponding values for GGTTTAGGAAACTAAGCC ((.((((....)))).)) are -27.6 kcal/mol and 39.8 °C.
Turning to GGTTTCCGAAAGGAACC (((.(((....)))))), the folding enthalpy in data set [1] is -19.8 kcal/mol. Moreover, in data set [2], the Tm came out at 51.8 °C.
Take GGTTTCCGAAAGGACACC (((.(((....))).))): the folding enthalpy in data set [1] is -39 kcal/mol. In addition, the Tm in data set [2] worked out at 49 °C.
In the same order, the values of GGTTTCGAAAGAAAACC ((((((....))).))) are -25.7 kcal/mol and 46.4 °C.
The corresponding values for GGTTTCGAAAGAAGGACC ((((((....)))..))) are -15.5 kcal/mol and 29.1 °C.
In the case of GGTTTCGGAAACGAAATC (.(((((....))))).), the folding enthalpy in data set [1] was -25.1 kcal/mol. In addition, in data set [2], the Tm was found to be 48 °C.
In the same order, the values of GGTTTCGGAAACGAAGTC (..((((....))))..) are -10.3 kcal/mol and 26.4 °C.
In the same order, the values of GGTTTGCCGAAAGGCACC (((..(((....)))))) are -8.06 kcal/mol and 30.7 °C.
In the same order, the values of GGTTTGGGAAACCAAATC (.(((((....))))).) are -31.1 kcal/mol and 44.5 °C.
In the case of GGTTTGGGAAACCAAGTC (..((((....))))..), the folding enthalpy in data set [1] was -15.4 kcal/mol. Besides, the Tm in data set [2] came out at 28.1 °C.
In the case of GGTTTGGGAAACCAGATC (.(.(((....))).).), in data set [1], the folding enthalpy was -10.3 kcal/mol. In data set [2], the Tm was determined as 30 °C.
As to GGTTTGGGAAACCGAATC (.((.((....)).)).), the folding enthalpy in data set [1] is -20.2 kcal/mol. Further, the Tm in data set [2] amounted to 35.3 °C.
Take GGTTTGGGAAACTGAACC ((((..(....)..)))): in data set [1], the folding enthalpy is -29.2 kcal/mol. Moreover, the Tm in data set [2] worked out at 35.1 °C.
As to GGTTTTACGAAAGTAACC (((..(((....)))))), the folding enthalpy in data set [1] is -11.8 kcal/mol. In addition, in data set [2], the Tm stood at 31.7 °C.
The corresponding values for GGTTTTGGAAACAAGACC (((.(((....))).))) are -31.6 kcal/mol and 42.8 °C.
As for GTAAAACGAAAGTTGTAC (((.(((....))).))), in data set [1], the folding enthalpy was -20.4 kcal/mol. The Tm in data set [2] came to 35.3 °C.
In the same order, the values of GTAAACACGAAAGTGTAC (((..(((....)))))) are -11.7 kcal/mol and 31.2 °C.
In the same order, the values of GTAAACCGAAAGGTATAC (((.(((....))).))) are -25.1 kcal/mol and 40.5 °C.
The corresponding values for GTAAACCGAAAGGTGTAC (((.(((....))).))) are -23.3 kcal/mol and 46.2 °C.
For GTAAACGGAAACGCTTAC ((((.((....)).)))), the folding enthalpy in data set [1] is -29.5 kcal/mol. The Tm in data set [2] turned out to be 37.1 °C.
In the same order, the values of GTAAACGGAAACGTCTAC (((.(((....))).))) are -21.2 kcal/mol and 29 °C.
As for GTAAACGGAAACGTTCAC ((.((((....)))).)), in data set [1], the folding enthalpy is -23.6 kcal/mol. In data set [2], the Tm turned out to be 32.4 °C.
For the sequence GTAAAGCGAAAGCTTAC (((.(((....)))))), in data set [1], the folding enthalpy is -12.8 kcal/mol. Besides, the Tm in data set [2] came out at 42.6 °C.
